Results taken from ChEMBL document CHEMBL4673285, “Design, Synthesis, and Biological Evaluation of Linear Aliphatic Amine-Linked Triaryl Derivatives as Potent Small-Molecule Inhibitors of the Programmed Cell Death-1/Programmed Cell Death-Ligand 1 Interaction with Promising Antitumor Effects In Vivo” (J Med Chem, 2020).
Activity calls are given as the source filed them. The rule behind the calls is not given here.

Legend:
[1] = molecular target: Programmed cell death protein 1/Programmed cell death 1 ligand 1 (Homo sapiens, UniProt Q9NZQ7); experiment: Inhibition of PD1-Tag2/PD-L1-Tag1 (unknown origin) protein-protein interaction preincubated for 15 mins followed by addition of anti-Tag1-Eu3+ and anti-Tag2-XL665 measured after 2.5 hrs by HTRF assay; format: protein-complex assay
Summary of the method: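 Commercial HTRF kit. Compound incubated with PD-L1-Tag1 and PD1-Tag2 at rt for 15 min, then anti-Tag1-Eu³⁺/anti-Tag2-XL665 conjugate mix added and incubated 2.5 h at rt.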

RAW264.7 = experiment: Cytotoxicity against mouse RAW264.7 cells assessed as reduction in cell viability at 3.125 to 100 uM incubated for 24 hrs by Cell-titer glo Luminescent assay; format: cell-based; conditions: raw264.7, 24 h, dose 3.125-100 µM
Summary of the method: (§1)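 Cells (Raji, RAW 264.7 or donor PBMCs) plated at 1 × 10⁴ per well in medium with 10% FBS. Treated for 24 h at 37 °C, 5% CO₂ with 100, 50, 25, 12.5, 6.25 or 3.125 μM compound, or buffer containing 0.2% DMSO. Viability read by CellTiter-Glo luminescence; killing rate = (1 − RLU compound/RLU control) × 100%; triplicate, mean ± SEM.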

[2] = Cytotoxicity against human PBMC cells assessed as reduction in cell viability at 6.3 uM incubated for 24 hrs by Cell-titer glo Luminescent assay; format: cell-based; summary of the method: as §1
[3] = Cytotoxicity against human PBMC cells assessed as reduction in cell viability up to 100 uM incubated for 24 hrs by Cell-titer glo Luminescent assay; format: cell-based; summary of the method: as §1
[4] = molecular target: T1, Programmed cell death 1 ligand 1 (Homo sapiens, UniProt Q9NZQ7); experiment: Inhibition of human PD-L1 cocultured in PBMC cells assessed as inhibition of PD1/PDL1 interaction mediated increase in IFN-gamma secretion at 1 uM incubated for 72 hrs by ELISA relative to control; format: cell-based
Summary of the method: (§2)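 Healthy-donor PBMCs, 1 × 10⁵ per well in RPMI 1640 with 10% FBS, stimulated with anti-CD3/anti-CD28 (1:1, 0.8 μg/mL final) plus PD-L1/Fc at 10 μg/mL final. Compound added at 0.1 or 1 μM final and cocultured 72 h at 37 °C, 5% CO₂. Supernatant IFN-γ measured by ELISA; quadruplicate, mean ± SEM.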

[5] = molecular target: T1, Programmed cell death 1 ligand 1; experiment: Inhibition of human PD-L1 cocultured in PBMC cells assessed as inhibition of PD1/PDL1 interaction mediated increase in IFN-gamma secretion at 0.1 uM incubated for 72 hrs by ELISA; format: cell-based; summary of the method: as §2
[6] = molecular target: T1, Programmed cell death 1 ligand 1; experiment: Binding affinity to human PD-L1 expressed in CHOK1 cells assessed as inhibition of PD1/PDL1 protein-protein interaction at 500 nM incubated for 30 mins by flow cytometry analysis relative to control; format: cell-based; conditions: CHO-K1
Summary of the method: (§3)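 CHO-K1-hPD-L1 cells, 5 × 10⁵ per tube in PBS with 2% FBS, incubated with hPD-1/Fc (10 μg/mL final) at 4 °C for 30 min. Compound added at 500 nM final and incubated a further 30 min at 4 °C, then stained with APC anti-human IgG Fc. Percentage of hPD-1-bound cells read by flow cytometry. Blocking efficacy calculated against a no-inhibitor positive control and parental CHO-K1 negative control.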

[7] = molecular target: T1, Programmed cell death 1 ligand 1; experiment: Binding affinity to human PD-L1 expressed in CHOK1 cells assessed as inhibition of PD1/PDL1 protein-protein interaction at 500 nM incubated for 30 mins by flow cytometry analysis; format: cell-based; conditions: CHO-K1; summary of the method: as §3
[8] = molecular target: T1, Programmed cell death 1 ligand 1; experiment: Binding affinity to biotinylated human AVI-PD-L1 by biolayer interferometry
Summary of the method: (§4)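 Biotinylated human PD-L1/AVI at 10 μg/mL loaded on streptavidin biosensors for 300 s, then baselined. Association with compound at 20 to 0.3125 nM plus 0 nM for 180 s, then dissociation in buffer for 300 s. Data globally fitted to a 1:1 model to give ka and kdis; apparent affinity taken as their ratio.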

[9] = molecular target: T1, Programmed cell death 1 ligand 1; experiment: Binding affinity to biotinylated human AVI-PD-L1 assessed as association constant by biolayer interferometry; summary of the method: as §4
[10] = molecular target: T1, Programmed cell death 1 ligand 1; experiment: Binding affinity to biotinylated human AVI-PD-L1 assessed as dissociation rate constant by biolayer interferometry
Raji = experiment: Cytotoxicity against human Raji cells assessed as reduction in cell viability at 100 uM incubated for 24 hrs by Cell-titer glo Luminescent assay; format: cell-based; summary of the method: as §1
[11] = molecular target: T1, Programmed cell death 1 ligand 1; experiment: Inhibition of human PD-L1 cocultured in PBMC cells assessed as inhibition of PD1/PDL1 interaction mediated increase in IFN-gamma secretion at 1 uM incubated for 72 hrs by ELISA; format: cell-based; summary of the method: as §2
[12] = molecular target: T2, Lymphocyte activation gene 3 protein (Homo sapiens) (UniProt P18627); experiment: Binding affinity to human Fc-tagged LAG3 at 500 nM measured after 600 sec by biolayer interferometry
T2 sequence (whole entry): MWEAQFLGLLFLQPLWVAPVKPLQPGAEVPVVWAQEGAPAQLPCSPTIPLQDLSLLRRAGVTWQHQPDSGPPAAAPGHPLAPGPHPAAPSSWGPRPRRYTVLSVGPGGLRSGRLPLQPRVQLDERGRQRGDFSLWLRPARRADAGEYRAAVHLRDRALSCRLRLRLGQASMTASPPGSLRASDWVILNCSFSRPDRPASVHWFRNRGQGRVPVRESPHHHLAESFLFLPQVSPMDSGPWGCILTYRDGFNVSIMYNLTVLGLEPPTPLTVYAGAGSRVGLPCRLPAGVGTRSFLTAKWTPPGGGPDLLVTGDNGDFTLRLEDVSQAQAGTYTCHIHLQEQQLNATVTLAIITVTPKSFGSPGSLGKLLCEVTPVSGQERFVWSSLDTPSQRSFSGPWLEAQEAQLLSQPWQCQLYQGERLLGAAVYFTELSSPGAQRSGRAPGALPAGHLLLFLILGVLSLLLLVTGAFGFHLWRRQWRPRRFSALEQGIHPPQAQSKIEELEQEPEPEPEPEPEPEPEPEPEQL

[13] = molecular target: CD27 antigen (Homo sapiens) (UniProt P26842); experiment: Binding affinity to human Fc-tagged CD27 at 500 nM measured after 600 sec by biolayer interferometry
[14] = molecular target: Hepatitis A virus cellular receptor 2 (Homo sapiens) (UniProt Q8TDQ0); experiment: Binding affinity to human Fc-tagged TIM3 at 500 nM measured after 600 sec by biolayer interferometry
[15] = molecular target: Leukocyte surface antigen CD47 (Homo sapiens) (UniProt Q08722); experiment: Binding affinity to human Fc-tagged CD47 at 500 nM measured after 600 sec by biolayer interferometry
[16] = molecular target: T3, Programmed cell death 1 ligand 2 (Homo sapiens) (UniProt Q9BQ51); experiment: Binding affinity to human Fc-tagged PDL2 at 500 nM measured after 600 sec by biolayer interferometry
T3 sequence (whole entry): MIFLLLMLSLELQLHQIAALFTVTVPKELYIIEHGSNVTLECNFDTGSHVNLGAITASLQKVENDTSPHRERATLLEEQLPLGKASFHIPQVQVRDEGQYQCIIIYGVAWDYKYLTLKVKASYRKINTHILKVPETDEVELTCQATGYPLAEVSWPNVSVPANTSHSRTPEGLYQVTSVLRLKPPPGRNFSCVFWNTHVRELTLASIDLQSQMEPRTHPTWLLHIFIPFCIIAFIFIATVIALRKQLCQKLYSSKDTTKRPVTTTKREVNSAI

[17] = molecular target: T1, Programmed cell death 1 ligand 1; experiment: Binding affinity to human Fc-tagged PDL1 at 500 nM measured after 600 sec by biolayer interferometry
[18] = molecular target: Programmed cell death protein 1 (Homo sapiens) (UniProt Q15116); experiment: Binding affinity to human Fc-tagged PD1 at 500 nM measured after 600 sec by biolayer interferometry
Programmed cell death protein 1 (Homo sapiens), sequence (Q15116 whole entry): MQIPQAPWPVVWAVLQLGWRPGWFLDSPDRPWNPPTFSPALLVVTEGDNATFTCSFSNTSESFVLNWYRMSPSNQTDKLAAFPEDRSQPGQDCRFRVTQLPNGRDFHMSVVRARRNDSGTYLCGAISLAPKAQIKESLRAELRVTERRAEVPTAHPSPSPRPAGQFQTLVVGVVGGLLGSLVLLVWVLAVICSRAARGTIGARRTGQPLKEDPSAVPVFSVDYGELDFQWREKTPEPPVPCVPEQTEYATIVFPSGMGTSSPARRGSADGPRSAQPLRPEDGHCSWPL

Programmed cell death protein 1/Programmed cell death 1 ligand 1, sequence (Q15116 whole entry): as above
Programmed cell death protein 1/Programmed cell death 1 ligand 1, sequence (Q9NZQ7 whole entry): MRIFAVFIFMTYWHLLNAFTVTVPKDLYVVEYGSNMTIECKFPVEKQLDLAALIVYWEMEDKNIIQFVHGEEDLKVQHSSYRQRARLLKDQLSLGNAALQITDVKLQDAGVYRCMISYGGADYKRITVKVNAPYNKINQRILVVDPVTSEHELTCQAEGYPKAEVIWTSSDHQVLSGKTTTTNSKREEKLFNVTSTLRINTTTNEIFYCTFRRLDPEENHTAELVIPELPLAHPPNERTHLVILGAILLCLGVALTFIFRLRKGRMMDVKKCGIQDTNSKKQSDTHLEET
T1 sequence (Q9NZQ7 whole entry): as above
CD27 antigen (Homo sapiens), sequence (P26842 whole entry): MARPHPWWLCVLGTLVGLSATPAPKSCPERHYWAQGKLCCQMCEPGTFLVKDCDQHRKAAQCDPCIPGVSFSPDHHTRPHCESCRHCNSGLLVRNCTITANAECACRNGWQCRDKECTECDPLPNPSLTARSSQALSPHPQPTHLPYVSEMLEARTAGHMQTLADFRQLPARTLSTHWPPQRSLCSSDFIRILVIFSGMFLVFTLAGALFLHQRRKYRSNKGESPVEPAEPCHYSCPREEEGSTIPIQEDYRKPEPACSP
Hepatitis A virus cellular receptor 2 (Homo sapiens), sequence (Q8TDQ0 whole entry): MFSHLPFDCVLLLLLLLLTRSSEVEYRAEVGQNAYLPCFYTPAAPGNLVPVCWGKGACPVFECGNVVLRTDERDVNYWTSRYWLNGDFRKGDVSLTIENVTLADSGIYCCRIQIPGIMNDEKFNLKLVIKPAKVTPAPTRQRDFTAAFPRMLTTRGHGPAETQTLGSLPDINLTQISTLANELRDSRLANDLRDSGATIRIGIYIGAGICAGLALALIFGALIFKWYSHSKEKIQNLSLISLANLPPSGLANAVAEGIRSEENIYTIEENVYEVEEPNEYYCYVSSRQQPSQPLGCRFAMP
Leukocyte surface antigen CD47 (Homo sapiens), sequence (Q08722 whole entry): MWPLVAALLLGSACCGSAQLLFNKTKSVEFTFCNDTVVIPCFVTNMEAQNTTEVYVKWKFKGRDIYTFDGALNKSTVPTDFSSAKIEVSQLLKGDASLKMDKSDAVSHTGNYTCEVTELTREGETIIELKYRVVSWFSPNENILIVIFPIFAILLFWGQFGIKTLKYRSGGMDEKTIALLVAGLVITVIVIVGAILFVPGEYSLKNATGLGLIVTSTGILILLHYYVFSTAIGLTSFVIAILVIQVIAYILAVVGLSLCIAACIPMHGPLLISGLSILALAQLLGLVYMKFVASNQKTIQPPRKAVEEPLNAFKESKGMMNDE

## Cc1cc(NCc2cccc(-c3ccccc3)c2C)cc(OCc2cccc(C#N)c2)c1CN[C@H](CO)C(=O)O
[1]
  IC50: 363 nM

## COc1cc(NCc2cccc(-c3ccccc3)c2C)c(Cl)cc1CN[C@H](CO)C(=O)O
RAW264.7
  Activity: Non-Toxic
[2]
  Activity: Non-Toxic
[3]
  Activity: Non-Toxic
[4]
  inhibition: 40.9%
[5]
  inhibition: inactive
[6]
  Efficacy: 98.6%
[7]
  Activity: Active
[8]
  Dissociation constant (KD): 5.15 10^-10M
[9]
  association rate constant (kon): 1.29 10^6/M/s
[10]
  koff: 6.64 10^-4/s

## Cc1cc(CN[C@H](CCO)C(=O)O)c(OCc2cncc(C#N)c2)cc1NCc1cccc(-c2ccccc2)c1C
[1]
  IC50: 36 nM

## Cc1cc(CN2C[C@@H](O)CC2=O)c(OCc2cncc(C#N)c2)cc1NCc1cccc(-c2ccccc2)c1C
[1]
  IC50: 1330 nM

## Cc1cc(CN[C@H](CO)C(=O)O)c(OCc2ccccc2)cc1NCc1cccc(-c2ccccc2)c1C
[1]
  IC50: 2580 nM

## Cc1cc(CN[C@H](CO)C(=O)O)c(OCc2cncc(C#N)c2)cc1NCc1cccc(-c2ccc3c(c2)OCCO3)c1C
[1]
  IC50: 44 nM

## Cc1cc(CN[C@H](CO)C(=O)O)c(OCc2cncc(C#N)c2)cc1NCc1cccc(-c2ccccc2)c1Br
[1]
  IC50: 31 nM

## Cc1c(CN(C)c2ccc(CN[C@H](CO)C(=O)O)c(OCc3cccc(C#N)c3)c2)cccc1-c1ccccc1
[1]
  IC50: > 100000 nM

## Cc1cc(CN[C@@H](CO)C(=O)O)c(OCc2cncc(C#N)c2)cc1NCc1cccc(-c2ccccc2)c1C
[1]
  IC50: 23 nM

## Cc1c(CNc2cc(OCc3cncc(C#N)c3)c(CN[C@H](CO)C(=O)O)cc2Cl)cccc1-c1ccccc1
[1]
  IC50: 26 nM

## Cc1c(CNc2ccc(CN[C@H](CO)C(=O)O)c(OCc3cncc(C#N)c3)c2)cccc1-c1ccccc1
Raji
  Activity: Non-Toxic
RAW264.7
  Activity: Non-Toxic
[2]
  Activity: Non-Toxic
[3]
  Activity: Non-Toxic
[4]
  inhibition: 42.5%
[5]
  inhibition: inactive
[6]
  Efficacy: 95.9%
[7]
  Activity: Active
[8]
  Dissociation constant (KD): 2.96 10^-10M
[9]
  association rate constant (kon): 8.49 10^5/M/s
[10]
  koff: 2.51 10^-4/s

## Cc1c(CNc2cc(OCc3cncc(C#N)c3)c(CN[C@H](CO)C(=O)O)cc2Cl)cccc1-c1ccc2c(c1)OCCO2
[1]
  IC50: 131 nM

## Cc1cc(NCc2cccc(-c3ccccc3)c2C)cc(OCc2cncc(C#N)c2)c1CN[C@H](CO)C(=O)O
[1]
  IC50: 436 nM

## N#Cc1cccc(COc2cc(NCc3cccc(-c4ccccc4)c3Br)ccc2CN[C@H](CO)C(=O)O)c1
[1]
  IC50: 637 nM

## Cc1c(CNc2ccc(CN[C@H](CO)C(=O)O)c(OCc3cccc(C#N)c3)c2)cccc1-c1ccccc1
[11]
  inhibition: inactive
Raji
  Activity: Non-Toxic
RAW264.7
  Activity: Non-Toxic
[2]
  Activity: Non-Toxic
[3]
  Activity: Non-Toxic
[5]
  inhibition: inactive
[6]
  Efficacy: 96.1%
[7]
  Activity: Active
[8]
  Dissociation constant (KD): 1.81 10^-9M
[9]
  association rate constant (kon): 6.51 10^5/M/s
[12]
  Activity: inactive
[13]
  Activity: inactive
[14]
  Activity: inactive
[15]
  Activity: inactive
[16]
  Activity: inactive
[17]
  Activity: Active
[18]
  Activity: inactive
[10]
  koff: 1.18 10^-3/s

## N#Cc1cncc(COc2cc(NCc3cccc(-c4ccccc4)c3Br)ccc2CN[C@H](CO)C(=O)O)c1
[1]
  IC50: 206 nM

## COc1cc(NCc2cccc(-c3ccccc3)c2C)c(C)cc1CN[C@H](CO)C(=O)O
[1]
  IC50: 253 nM
